Results taken from publication PMC4142138 (European Journal of Drug Metabolism and Pharmacokinetics, 2014).
Values after ≈ are worked out from the molar mass of the structure shown.

Legend:
[1] = In vitro pH solubility profile in Britton–Robinson buffer; format: physicochemical; details: pH 6, aqueous buffer, thermodynamic from solid
Outline: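 Excess solid added to Britton–Robinson buffer at the set pH in a vial, rolled 4 h at ambient temperature. A sample was filtered by centrifugation through a 0.45 μm PVDF membrane. The clear filtrate was assayed by gradient reversed-phase HPLC on C18 (water/acetonitrile, 0.05 % TFA) with UV detection at 220 nm.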

[2] = format: in vivo; details: human, whole blood, po, 50 mg
CXCR2 = details: read-out: IC50 for CXCL8 binding; ref GSK, data on file; cited from earlier work
healthy elderly subjects = assay: Safety and tolerability; format: in vivo, human; details: whole study
Outline: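 Healthy elderly (65–80 y) male or non-childbearing female volunteers in a single-centre randomised crossover study; 20 subjects through 4 treatment periods. Each period had omeprazole 20 mg QD for 5 days and a single oral 50 mg test compound dose (fed or fasted), with washout ≥3 days. AEs, vital signs, ECGs, clinical chemistry, haematology, urinalysis and physical examination were summarised by treatment.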

[3] = all treatment periods, 20 subjects

Cc1c(F)cccc1NC(=O)Nc1ccc(Cl)c(S(=O)(=O)[C@H]2CCCNC2)c1O [danirixin, Danirixin]
solubility at 4 h [1]: 3 µg/mL (≈ 6.79 µM) | half-life [2]: 7 to 9 h | IC50 (CXCR2): […] | serious AEs (healthy elderly subjects): no serious AEs | subjects reporting AEs during the study (healthy elderly subjects; [3]): 45% | subjects reporting headaches during the study (healthy elderly subjects; [3]): 20%
